Test results as given in ChEMBL document CHEMBL1126276, “Synthesis and antimalarial properties of 1-imino derivatives of 7-chloro-3-substituted-3,4-dihydro-1,9(2H,10H)-acridinediones and related structures” (J Med Chem, 1992).

How the values were obtained:
Assay type in all cases: functional
Plasmodium berghei [1] = assay: Antimalarial activity in Plasmodium berghei infected mice (Mus musculus) after 80 mg/kg subcutaneous dose
Outline: (§1)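 […] in mice infected with a normal drug-sensitive P. berghei strain. Compound dissolved or suspended in sesame or peanut oil, given as a single subcutaneous dose 72 h postinfection.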

Plasmodium berghei [2] = assay: Antimalarial activity in Plasmodium berghei infected mice (Mus musculus) after 40 mg/kg subcutaneous dose; outline: as §1
Plasmodium berghei [3] = assay: Antimalarial activity in Plasmodium berghei infected mice (Mus musculus) after 20 mg/kg subcutaneous dose; outline: as §1
Plasmodium berghei [4] = assay: Antimalarial activity in Plasmodium berghei infected mice (Mus musculus) after 160 mg/kg subcutaneous dose; outline: as §1
Plasmodium berghei [5] = assay: Antimalarial activity Plasmodium berghei infected mice (Mus musculus) after 640 mg/kg subcutaneous dose; outline: as §1
Plasmodium berghei [6] = assay: Antimalarial activity in Plasmodium berghei infected mice (Mus musculus) after subcutaneous 640 mg/kg dose
Outline: (§2)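 Normal drug-sensitive P. berghei strain in mice. Compound dissolved or suspended in sesame or peanut oil, given parenterally as a single subcutaneous dose 72 h postinfection.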

Plasmodium berghei [7] = assay: Antimalarial activity in Plasmodium berghei infected mice (Mus musculus) after subcutaneous 160 mg/kg dose; outline: as §2
Plasmodium berghei [8] = assay: Antimalarial activity in Plasmodium berghei infected mice (Mus musculus) after subcutaneous 320 mg/kg dose; outline: as §2

Compound | Delta mean survival time (Plasmodium berghei [1]) | Delta mean survival time (Plasmodium berghei [2]) | Delta mean survival time (Plasmodium berghei [3]) | Delta mean survival time (Plasmodium berghei [4]) | Delta mean survival time (Plasmodium berghei [5]) | No. of cured mice (Plasmodium berghei [6]) | No. of cured mice (Plasmodium berghei [7]) | No. of cured mice (Plasmodium berghei [8])
Cc1ccc(C2CC(=O)c3c(n(O)c4ccc(Cl)cc4c3=O)C2)cc1 (stereo unspecified) | 2.8 | 0.6 | 0.8 | 3.1 | 6.9 |  |  | 
COc1ccc(C2C/C(=N\CCCN(C)C)c3c(nc4ccc(Cl)cc4c3O)C2)cc1 (stereo unspecified) |  | 0.5 |  | 4.5 | 11.2 | 1 |  | 
COc1ccccc1C1C/C(=N\CCCN(C)C)c2c(nc3ccc(Cl)cc3c2O)C1 (stereo unspecified) |  | 1.7 |  | 6.7 | 6.4 | 2 |  | 
O=C1CC(c2ccc(C3CCCCC3)cc2)Cc2c1c(=O)c1cc(Cl)ccc1n2O (stereo unspecified) |  | 0.9 |  | 1.3 | 4.1 |  |  | 
O=C1CC(c2ccccc2C(F)(F)F)Cc2c1c(=O)c1cc(Cl)ccc1n2O (stereo unspecified) |  | 2.7 | 0.6 | 4.5 | 8.3 |  |  | 
Cc1ccc(C2CC(=O)c3c(nc4ccc(Cl)cc4c3O)C2)cc1 (stereo unspecified) |  | 3.9 |  | 8.7 | 11.7 | 2 | 2 | 
O=C1CC2(CCCCC2)Cc2c1c(=O)c1cc(Cl)ccc1n2O |  | 0 |  | 0.2 | 0 |  |  | 
O=C1c2c(nc3ccc(Cl)cc3c2O)CC(c2ccc(Cl)c(Cl)c2)C1c1ccccc1 (stereo unspecified) |  | 0 |  | 0.4 | 1.4 |  |  | 
O=C1CC(c2ccc(C(F)(F)F)cc2)Cc2nc3ccc([N+](=O)[O-])cc3c(O)c21 (stereo unspecified) |  | 4.1 | 0.7 | 2.8 | 6.9 | 1 |  | 
O=C1CC(c2ccc([N+](=O)[O-])cc2)Cc2nc3ccc(Cl)cc3c(O)c21 (stereo unspecified) |  | 0.8 |  | 4.6 | 13.3 | 2 |  | 
O=c1c2c(n(O)c3ccc(Cl)cc13)CC(c1cccc(C(F)(F)F)c1)C/C2=N\CCCN1CCCC1 (stereo unspecified) | 6 | 6.2 |  | 9.6 | 25.6 | 4 | 3 | 5
COc1ccc(C2CC(=O)c3c(nc4ccc(Cl)cc4c3O)C2)cc1 (stereo unspecified) |  | -0.1 |  | 0.1 | -0.1 |  |  | 
O=C1CC(c2ccccc2Cl)Cc2c1c(=O)c1cc(Cl)ccc1n2O (stereo unspecified) |  | 4.6 | 1.7 | 4.5 | 9 | 4 | 1 | 
O=C1c2c(nc3ccc(Cl)cc3c2O)CCC1c1ccccc1 (stereo unspecified) | 0 | 0.2 |  | 0 | 0 |  |  | 
O=C1CC(c2ccncc2)Cc2c1c(=O)c1cc(Cl)ccc1n2O (stereo unspecified) |  | 0 |  | 0.2 | 2 |  |  | 
O=C1CC(c2ccccc2Cl)Cc2nc3ccc(Cl)cc3c(O)c21 (stereo unspecified) | 5.5 | 2.7 | 1.5 | 0.4 | 9.6 | 1 | 1 | 
O=C1CC2(CCCCC2)Cc2nc3ccc(Cl)cc3c(O)c21 |  | 0.6 |  | 0 | 0.2 |  |  | 
O=C1CC(c2ccccc2C(F)(F)F)Cc2nc3ccc(Cl)cc3c(O)c21 (stereo unspecified) |  | 0.7 |  | 8.5 | 8.3 |  |  | 
